Test results as given in ChEMBL document CHEMBL4330096, “Discovery of potent and selective 5-azaindazole inhibitors of leucine-rich repeat kinase 2 (LRRK2) - Part 1” (Bioorg Med Chem Lett, 2019).

Columns and labels:
[1] = molecular target: Tyrosine-protein kinase Lck (Homo sapiens) (UniProt P06239); test: Inhibition of Lck (unknown origin) at 1 uM relative to control
Summary of the method: (§1)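 Single-point screen of each compound against a panel of 59 protein kinases, at 1 or 10 μM. The panel data are also summarised as a rescaled geometric mean selectivity score.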

[2] = molecular target: Serine/threonine-protein kinase N2 (Homo sapiens) (UniProt Q16513); test: Inhibition of PRK2 (unknown origin) at 1 uM relative to control
Chain of Serine/threonine-protein kinase N2 (Homo sapiens) (Q16513 whole entry, looked up): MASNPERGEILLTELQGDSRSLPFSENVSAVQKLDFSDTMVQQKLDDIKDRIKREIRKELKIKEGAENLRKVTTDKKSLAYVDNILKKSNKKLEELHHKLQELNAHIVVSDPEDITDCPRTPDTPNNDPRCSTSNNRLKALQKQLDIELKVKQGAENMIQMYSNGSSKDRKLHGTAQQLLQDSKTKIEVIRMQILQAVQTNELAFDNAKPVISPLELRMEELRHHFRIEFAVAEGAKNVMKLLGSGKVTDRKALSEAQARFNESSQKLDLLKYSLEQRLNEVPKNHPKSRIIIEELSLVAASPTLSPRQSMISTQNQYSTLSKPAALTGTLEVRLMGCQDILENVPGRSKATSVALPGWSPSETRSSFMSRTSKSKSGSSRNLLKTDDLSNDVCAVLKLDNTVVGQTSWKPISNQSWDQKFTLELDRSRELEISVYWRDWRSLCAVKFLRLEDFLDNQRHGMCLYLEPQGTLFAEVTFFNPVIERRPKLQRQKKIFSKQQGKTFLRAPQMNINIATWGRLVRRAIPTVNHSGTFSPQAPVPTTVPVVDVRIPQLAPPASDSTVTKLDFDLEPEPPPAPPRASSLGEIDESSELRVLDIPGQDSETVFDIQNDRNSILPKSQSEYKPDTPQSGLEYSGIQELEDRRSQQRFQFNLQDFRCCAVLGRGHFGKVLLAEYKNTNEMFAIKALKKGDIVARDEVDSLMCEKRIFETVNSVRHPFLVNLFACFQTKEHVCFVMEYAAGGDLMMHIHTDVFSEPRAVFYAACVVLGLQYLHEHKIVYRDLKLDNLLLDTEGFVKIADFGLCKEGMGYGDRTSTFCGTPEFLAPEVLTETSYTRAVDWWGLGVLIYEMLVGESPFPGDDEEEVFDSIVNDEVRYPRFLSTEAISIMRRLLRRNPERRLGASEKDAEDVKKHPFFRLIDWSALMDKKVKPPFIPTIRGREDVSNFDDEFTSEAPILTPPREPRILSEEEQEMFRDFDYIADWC
Summary of the method: (§2)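 Single-concentration screen of each compound against a 59-protein-kinase panel, run at 10 µM or 1 µM. Activity relative to control is shown as a heat map across the panel.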

[3] = molecular target: Serine/threonine-protein kinase PAK 4 (Homo sapiens) (UniProt O96013); test: Inhibition of PAK4 (unknown origin) at 1 uM relative to control; summary of the method: as §2
Chain of Serine/threonine-protein kinase PAK 4 (Homo sapiens) (O96013 whole entry, looked up): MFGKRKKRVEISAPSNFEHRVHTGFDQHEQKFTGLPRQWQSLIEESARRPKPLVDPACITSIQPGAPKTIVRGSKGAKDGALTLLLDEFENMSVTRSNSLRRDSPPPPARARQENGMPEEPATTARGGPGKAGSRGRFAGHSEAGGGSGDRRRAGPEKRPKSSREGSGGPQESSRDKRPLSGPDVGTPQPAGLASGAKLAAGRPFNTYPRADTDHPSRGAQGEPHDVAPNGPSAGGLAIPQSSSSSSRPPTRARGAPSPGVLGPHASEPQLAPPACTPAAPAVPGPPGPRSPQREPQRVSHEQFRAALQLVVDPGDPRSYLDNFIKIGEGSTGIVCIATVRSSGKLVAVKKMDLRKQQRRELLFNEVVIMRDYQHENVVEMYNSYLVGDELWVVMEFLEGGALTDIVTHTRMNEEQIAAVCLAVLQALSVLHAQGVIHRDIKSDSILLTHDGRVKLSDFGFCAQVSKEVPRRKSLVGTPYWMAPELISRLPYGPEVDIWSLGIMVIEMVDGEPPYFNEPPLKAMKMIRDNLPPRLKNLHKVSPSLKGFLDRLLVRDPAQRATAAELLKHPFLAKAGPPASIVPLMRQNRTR

[4] = molecular target: Calcium/calmodulin-dependent protein kinase kinase 2 (Homo sapiens) (UniProt Q96RR4); test: Inhibition of CAMKKb (unknown origin) at 1 uM relative to control; summary of the method: as §1
Chain of Calcium/calmodulin-dependent protein kinase kinase 2 (Homo sapiens) (Q96RR4 2-588 limits assumed): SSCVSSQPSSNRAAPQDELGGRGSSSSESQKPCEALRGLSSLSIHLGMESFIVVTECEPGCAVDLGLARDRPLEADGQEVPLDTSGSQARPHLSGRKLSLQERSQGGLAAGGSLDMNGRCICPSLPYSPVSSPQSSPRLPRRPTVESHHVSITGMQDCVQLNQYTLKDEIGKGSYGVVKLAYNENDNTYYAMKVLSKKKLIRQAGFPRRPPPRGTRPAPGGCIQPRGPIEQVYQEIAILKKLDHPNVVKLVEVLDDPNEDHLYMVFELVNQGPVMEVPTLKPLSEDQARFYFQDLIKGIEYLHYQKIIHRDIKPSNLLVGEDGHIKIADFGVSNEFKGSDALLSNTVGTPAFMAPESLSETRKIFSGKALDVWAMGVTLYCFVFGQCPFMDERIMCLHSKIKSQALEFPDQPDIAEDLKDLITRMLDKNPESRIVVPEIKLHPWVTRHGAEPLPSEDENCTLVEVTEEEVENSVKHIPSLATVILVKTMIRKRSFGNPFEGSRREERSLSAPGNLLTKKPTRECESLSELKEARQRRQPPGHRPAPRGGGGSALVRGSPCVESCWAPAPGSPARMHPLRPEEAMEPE

[5] = molecular target: T1, Eukaryotic elongation factor 2 kinase (Homo sapiens) (UniProt O00418); test: Inhibition of EF2K (unknown origin) at 1 uM relative to control; summary of the method: as §1
T1 sequence (whole entry): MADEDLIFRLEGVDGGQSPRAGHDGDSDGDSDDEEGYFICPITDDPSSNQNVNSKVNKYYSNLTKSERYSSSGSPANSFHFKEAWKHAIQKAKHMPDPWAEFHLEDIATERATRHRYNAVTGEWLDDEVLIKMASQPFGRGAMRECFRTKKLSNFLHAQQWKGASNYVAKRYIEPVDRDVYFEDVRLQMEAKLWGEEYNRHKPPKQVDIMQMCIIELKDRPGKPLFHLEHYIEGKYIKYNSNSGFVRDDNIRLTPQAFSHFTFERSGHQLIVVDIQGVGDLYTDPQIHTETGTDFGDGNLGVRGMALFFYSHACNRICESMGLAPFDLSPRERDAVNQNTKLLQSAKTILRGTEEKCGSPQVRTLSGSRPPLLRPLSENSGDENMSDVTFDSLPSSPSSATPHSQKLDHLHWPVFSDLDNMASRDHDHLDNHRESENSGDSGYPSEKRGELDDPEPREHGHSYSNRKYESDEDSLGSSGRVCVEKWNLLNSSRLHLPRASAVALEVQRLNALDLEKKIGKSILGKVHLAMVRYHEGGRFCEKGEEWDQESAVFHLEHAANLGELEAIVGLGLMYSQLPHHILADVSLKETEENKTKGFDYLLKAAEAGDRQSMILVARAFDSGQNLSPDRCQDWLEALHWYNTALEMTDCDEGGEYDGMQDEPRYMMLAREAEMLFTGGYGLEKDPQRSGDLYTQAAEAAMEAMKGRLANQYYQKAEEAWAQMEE

[6] = molecular target: RAC-alpha serine/threonine-protein kinase (Homo sapiens) (UniProt P31749); test: Inhibition of PKBa (unknown origin) at 1 uM relative to control; summary of the method: as §2
Chain of RAC-alpha serine/threonine-protein kinase (Homo sapiens) (P31749 whole entry): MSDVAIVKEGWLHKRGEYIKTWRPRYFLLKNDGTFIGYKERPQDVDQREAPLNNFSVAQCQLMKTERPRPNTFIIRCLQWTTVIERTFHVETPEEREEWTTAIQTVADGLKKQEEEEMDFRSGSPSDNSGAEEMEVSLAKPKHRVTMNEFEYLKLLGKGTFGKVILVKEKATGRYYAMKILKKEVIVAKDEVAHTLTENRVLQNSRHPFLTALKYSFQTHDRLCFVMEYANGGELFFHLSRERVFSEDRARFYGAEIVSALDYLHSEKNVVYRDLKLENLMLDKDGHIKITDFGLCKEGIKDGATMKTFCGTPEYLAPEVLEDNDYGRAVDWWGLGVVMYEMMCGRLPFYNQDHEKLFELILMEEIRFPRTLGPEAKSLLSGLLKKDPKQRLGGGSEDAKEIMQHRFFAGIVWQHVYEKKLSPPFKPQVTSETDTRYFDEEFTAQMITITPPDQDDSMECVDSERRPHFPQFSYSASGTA

[7] = molecular target: Proto-oncogene tyrosine-protein kinase Src (Homo sapiens) (UniProt P12931); test: Inhibition of Src (unknown origin) at 1 uM relative to control
Chain of Proto-oncogene tyrosine-protein kinase Src (Homo sapiens) (P12931 2-536 limits assumed): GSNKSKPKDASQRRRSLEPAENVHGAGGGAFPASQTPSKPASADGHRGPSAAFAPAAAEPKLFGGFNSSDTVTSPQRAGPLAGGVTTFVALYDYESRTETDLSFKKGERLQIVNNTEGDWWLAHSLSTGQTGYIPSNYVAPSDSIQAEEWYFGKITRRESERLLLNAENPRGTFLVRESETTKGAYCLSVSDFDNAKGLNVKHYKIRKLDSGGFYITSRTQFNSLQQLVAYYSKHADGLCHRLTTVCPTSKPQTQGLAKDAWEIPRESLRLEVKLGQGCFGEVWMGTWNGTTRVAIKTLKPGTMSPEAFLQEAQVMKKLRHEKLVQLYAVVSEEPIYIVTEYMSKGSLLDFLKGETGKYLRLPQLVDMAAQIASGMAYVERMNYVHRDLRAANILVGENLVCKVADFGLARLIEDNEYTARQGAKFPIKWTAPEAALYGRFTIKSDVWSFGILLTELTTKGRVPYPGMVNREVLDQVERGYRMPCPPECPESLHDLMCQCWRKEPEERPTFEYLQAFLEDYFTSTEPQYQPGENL
Summary of the method: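 Single-concentration screen across a panel of 59 protein kinases, with each compound tested at one fixed concentration. The read-out is residual kinase activity relative to control. Panel results are also condensed into a rescaled geometric mean (RGM) selectivity score.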

[8] = molecular target: Mitogen-activated protein kinase 8 (Homo sapiens) (UniProt P45983); test: Inhibition of JNK1 (unknown origin) at 1 uM relative to control; summary of the method: as §1
Chain of Mitogen-activated protein kinase 8 (Homo sapiens) (P45983 whole entry): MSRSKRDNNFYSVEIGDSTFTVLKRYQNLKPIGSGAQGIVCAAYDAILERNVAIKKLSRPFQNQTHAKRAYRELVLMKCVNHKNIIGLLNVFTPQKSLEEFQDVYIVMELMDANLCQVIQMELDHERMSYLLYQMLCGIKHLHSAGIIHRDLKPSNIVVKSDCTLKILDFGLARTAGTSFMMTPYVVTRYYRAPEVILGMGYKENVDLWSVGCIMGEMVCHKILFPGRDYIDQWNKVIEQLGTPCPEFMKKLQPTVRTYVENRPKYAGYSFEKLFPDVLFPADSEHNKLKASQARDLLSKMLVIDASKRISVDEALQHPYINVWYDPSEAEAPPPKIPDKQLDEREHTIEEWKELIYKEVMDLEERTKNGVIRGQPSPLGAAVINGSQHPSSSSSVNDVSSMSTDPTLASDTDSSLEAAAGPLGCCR

[9] = molecular target: T2, MAP kinase-activated protein kinase 5 (Homo sapiens) (UniProt Q8IW41); test: Inhibition of PRAK (unknown origin) at 1 uM relative to control; summary of the method: as §2
T2 sequence (whole entry): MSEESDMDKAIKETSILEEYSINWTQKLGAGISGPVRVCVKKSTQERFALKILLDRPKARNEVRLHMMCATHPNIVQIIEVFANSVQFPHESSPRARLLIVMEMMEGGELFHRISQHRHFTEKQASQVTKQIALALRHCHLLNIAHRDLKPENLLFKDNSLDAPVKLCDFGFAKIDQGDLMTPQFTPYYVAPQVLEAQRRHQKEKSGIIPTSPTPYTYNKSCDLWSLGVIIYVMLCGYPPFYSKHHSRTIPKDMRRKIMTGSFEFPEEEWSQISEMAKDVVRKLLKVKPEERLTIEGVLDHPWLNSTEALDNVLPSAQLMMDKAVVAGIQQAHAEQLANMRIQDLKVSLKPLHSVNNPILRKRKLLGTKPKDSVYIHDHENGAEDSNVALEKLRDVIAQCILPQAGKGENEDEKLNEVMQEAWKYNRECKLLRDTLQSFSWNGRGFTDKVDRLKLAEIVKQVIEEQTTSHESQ

[10] = molecular target: T3, Serine/threonine-protein kinase Chk1 (Homo sapiens) (UniProt O14757); test: Inhibition of CHK1 (unknown origin) at 1 uM relative to control; summary of the method: as §1
T3 sequence (whole entry): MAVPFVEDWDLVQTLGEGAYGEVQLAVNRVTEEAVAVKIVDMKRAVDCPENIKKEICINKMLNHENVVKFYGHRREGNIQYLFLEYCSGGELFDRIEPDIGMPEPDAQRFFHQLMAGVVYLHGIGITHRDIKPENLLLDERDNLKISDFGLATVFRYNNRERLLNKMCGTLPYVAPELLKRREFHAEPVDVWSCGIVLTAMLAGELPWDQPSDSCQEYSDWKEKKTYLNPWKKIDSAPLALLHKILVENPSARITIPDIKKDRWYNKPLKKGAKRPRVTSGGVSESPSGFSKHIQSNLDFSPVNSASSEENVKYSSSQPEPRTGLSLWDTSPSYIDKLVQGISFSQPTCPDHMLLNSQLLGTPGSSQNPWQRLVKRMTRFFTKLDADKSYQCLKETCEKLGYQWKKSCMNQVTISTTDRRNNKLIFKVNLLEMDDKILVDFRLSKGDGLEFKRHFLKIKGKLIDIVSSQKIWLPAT

[11] = molecular target: T4, Serine/threonine-protein kinase 3 (Homo sapiens) (UniProt Q13188); test: Inhibition of MST2 (unknown origin) at 1 uM relative to control; summary of the method: as §2
T4 sequence (whole entry): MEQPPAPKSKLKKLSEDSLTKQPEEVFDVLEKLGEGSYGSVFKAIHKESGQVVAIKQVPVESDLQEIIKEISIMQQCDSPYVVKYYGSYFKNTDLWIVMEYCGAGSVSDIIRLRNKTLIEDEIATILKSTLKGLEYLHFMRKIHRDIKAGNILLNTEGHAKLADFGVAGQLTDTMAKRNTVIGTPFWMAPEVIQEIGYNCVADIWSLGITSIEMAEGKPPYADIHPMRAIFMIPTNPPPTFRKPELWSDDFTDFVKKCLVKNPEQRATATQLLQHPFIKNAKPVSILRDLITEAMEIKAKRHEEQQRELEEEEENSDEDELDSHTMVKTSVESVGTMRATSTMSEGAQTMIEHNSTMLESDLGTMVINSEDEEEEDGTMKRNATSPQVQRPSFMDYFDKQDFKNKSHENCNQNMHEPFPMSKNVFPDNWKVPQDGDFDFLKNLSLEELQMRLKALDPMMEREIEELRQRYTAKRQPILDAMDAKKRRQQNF

Chain of Tyrosine-protein kinase Lck (Homo sapiens) (P06239 2-509 limits assumed): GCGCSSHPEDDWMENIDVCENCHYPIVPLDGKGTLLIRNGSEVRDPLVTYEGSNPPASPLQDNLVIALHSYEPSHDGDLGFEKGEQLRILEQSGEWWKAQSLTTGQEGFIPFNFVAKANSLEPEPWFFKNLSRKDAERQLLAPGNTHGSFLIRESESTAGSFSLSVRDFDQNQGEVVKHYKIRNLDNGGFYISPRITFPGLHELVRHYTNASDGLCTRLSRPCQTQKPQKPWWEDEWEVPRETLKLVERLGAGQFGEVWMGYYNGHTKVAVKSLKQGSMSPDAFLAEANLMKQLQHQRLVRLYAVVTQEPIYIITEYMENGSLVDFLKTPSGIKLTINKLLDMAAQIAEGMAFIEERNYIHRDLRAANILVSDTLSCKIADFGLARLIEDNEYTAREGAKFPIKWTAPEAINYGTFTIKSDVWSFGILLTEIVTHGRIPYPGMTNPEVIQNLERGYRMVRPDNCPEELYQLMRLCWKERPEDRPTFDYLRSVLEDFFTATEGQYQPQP

SMILES | inhibition [1] | inhibition [2] | inhibition [3] | inhibition [4] | inhibition [5] | inhibition [6] | inhibition [7] | inhibition [8] | inhibition [9] | inhibition [10] | inhibition [11]
c1cc(-c2n[nH]c3ccnc(OC4CCOCC4)c23)cc(N2CCOCC2)n1 | 8% | 0% | 0% | 0% | 9% | 0% | 0% | 47% | 4% | 0% | 7%
CC(C)n1cc(-c2n[nH]c3ccnc(OC4CCOCC4)c23)cn1 | 0% | 24% | 46% | 1% | 0% | 0% | 0% | 27% | 19% | 5% | 40%
